Assay results: ChEMBL document CHEMBL3860059, “Design, Synthesis, and Biological Evaluation of First-in-Class Dual Acting Histone Deacetylases (HDACs) and Phosphodiesterase 5 (PDE5) Inhibitors for the Treatment of Alzheimer's Disease” (J Med Chem, 2016)

Tests used:
Histone deacetylase 1 = Histone deacetylase 1 (Homo sapiens, UniProt Q13547); assay: Inhibition of full length recombinant human C-terminal His/Flag-tagged HDAC1 expressed in baculovirus infected Sf9 cells using fluorogenic HDAC substrate after 30 mins by fluorescence analysis
Procedure, shortened: (§1)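 Full-length human recombinant HDAC1 (0.4 μg/mL final), HDAC2 (1.5 μg/mL), HDAC3/NCOR2 (0.1 μg/mL) or HDAC6 (3.6 μg/mL) with 10 μM fluorogenic acetyl-lysine substrate and 0.1 mg/mL BSA, 1% DMSO, 30 min at 37 °C; lysine developer 20 min at room temperature; fluorescence ex 355/em 460 nm. Vehicle = positive control, no enzyme = negative; IC50 from curve fit.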

[1] = target: T1, Protein deacetylase HDAC6 (Homo sapiens, UniProt Q9UBN7); assay: Inhibition of full length recombinant human N-terminal GST tagged HDAC6 expressed in baculovirus infected Sf9 cells using fluorogenic HDAC substrate after 30 mins by fluorescence analysis; procedure, shortened: as §1
T1 sequence (Q9UBN7 whole entry): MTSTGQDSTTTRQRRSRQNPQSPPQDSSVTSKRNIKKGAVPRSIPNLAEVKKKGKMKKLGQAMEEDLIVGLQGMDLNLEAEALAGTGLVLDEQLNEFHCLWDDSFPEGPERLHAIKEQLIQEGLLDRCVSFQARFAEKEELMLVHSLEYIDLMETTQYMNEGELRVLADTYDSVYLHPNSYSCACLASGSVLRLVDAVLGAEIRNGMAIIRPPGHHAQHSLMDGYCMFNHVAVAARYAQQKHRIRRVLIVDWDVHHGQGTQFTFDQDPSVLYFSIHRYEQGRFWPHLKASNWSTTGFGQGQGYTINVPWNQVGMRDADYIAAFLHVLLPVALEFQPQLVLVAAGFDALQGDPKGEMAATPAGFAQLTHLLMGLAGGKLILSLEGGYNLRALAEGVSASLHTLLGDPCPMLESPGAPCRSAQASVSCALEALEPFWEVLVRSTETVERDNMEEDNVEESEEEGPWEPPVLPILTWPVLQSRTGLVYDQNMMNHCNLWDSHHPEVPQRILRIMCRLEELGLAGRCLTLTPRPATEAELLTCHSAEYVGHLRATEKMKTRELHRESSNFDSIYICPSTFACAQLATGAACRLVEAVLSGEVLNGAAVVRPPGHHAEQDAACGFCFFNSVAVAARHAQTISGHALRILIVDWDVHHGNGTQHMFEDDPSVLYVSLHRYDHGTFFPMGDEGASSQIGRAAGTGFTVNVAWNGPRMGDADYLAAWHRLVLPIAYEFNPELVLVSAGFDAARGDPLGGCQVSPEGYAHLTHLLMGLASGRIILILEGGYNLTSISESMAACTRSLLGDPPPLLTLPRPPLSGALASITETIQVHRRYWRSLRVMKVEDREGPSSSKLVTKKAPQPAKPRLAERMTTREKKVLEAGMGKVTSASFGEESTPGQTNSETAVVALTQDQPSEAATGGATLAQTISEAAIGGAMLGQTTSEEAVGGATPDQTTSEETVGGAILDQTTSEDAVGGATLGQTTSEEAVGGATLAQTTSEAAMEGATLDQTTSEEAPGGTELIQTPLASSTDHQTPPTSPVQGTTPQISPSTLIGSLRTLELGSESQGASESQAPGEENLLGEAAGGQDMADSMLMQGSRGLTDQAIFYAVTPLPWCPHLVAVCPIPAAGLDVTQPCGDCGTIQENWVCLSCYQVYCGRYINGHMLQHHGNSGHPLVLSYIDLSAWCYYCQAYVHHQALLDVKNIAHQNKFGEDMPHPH

[2] = target: cGMP-specific 3',5'-cyclic phosphodiesterase (Homo sapiens, UniProt O76074); assay: Inhibition of full length recombinant human N-terminal GST-tagged PDE5A1 expressed in baculovirus infected Sf9 cells using cGMP as substrate after 30 mins by HTRF assay
Histone deacetylase 2 = Histone deacetylase 2 (Homo sapiens, UniProt Q92769); assay: Inhibition of full length recombinant human C-terminal His-tagged HDAC2 expressed in baculovirus infected Sf9 cells using fluorogenic HDAC substrate after 30 mins by fluorescence analysis; procedure, shortened: as §1
[3] = Selectivity ratio of pLC50 for mouse primary glial cells to pLC50 for human THLE2 cells; assay type: ADME, cell-based; details: mouse primary glial cells versus THLE2 cells
[4] = Passive membrane permeability of the compound at 50 uM after 18 hrs by PAMPA; assay type: ADME; details: read-out: Peff
Procedure, shortened: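 PAMPA: 50 μM donor solution in PBS/EtOH 70:30 over PVDF membrane precoated with PBL/dodecane (20 mg/mL); PBS/EtOH acceptor; 18 h at 20 °C without shaking; duplicates; donor and acceptor concentrations by UV absorbance corrected against vehicle.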

[5] = Selectivity ratio of pIC50 for full length recombinant human N-terminal GST tagged HDAC6 expressed in baculovirus infected Sf9 cells to pIC50 for full length recombinant human C-terminal His/Flag-tagged HDAC1 expressed in baculovirus infected Sf9 cells
[6] = Cytotoxicity against human THLE2 cells assessed as reduction in cell viability after 72 hrs by ATP Vialight assay; assay type: toxicity, cell-based, THLE-2; details: read-out: LC50
Procedure, shortened: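 Immortalized human liver THLE-2 cells in BEGM with 0.7 μg/mL phosphoethanolamine, 0.5 ng/mL EGF, antibiotics and 10% FBS, seeded at 10,000 cells/well and left 24 h at 37 °C. Compounds were added at final 0–100 μM in 1% DMSO for 72 h. Cellular ATP was read by luminescence after 45 min lysis.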

[7] = target: Histone deacetylase 3/Nuclear receptor corepressor 2 (HDAC3/NCoR2) (Homo sapiens, UniProt O15379); assay: Inhibition of full length recombinant human C-terminal His-tagged HDAC3/N-terminal GST-tagged NCOR2 (395 to 489 residues) expressed in baculovirus infected Sf9 cells using fluorogenic HDAC substrate after 30 mins by fluorescence analysis
Sequence of Histone deacetylase 3/Nuclear receptor corepressor 2 (HDAC3/NCoR2) (O15379 whole entry, the tested form may be a part): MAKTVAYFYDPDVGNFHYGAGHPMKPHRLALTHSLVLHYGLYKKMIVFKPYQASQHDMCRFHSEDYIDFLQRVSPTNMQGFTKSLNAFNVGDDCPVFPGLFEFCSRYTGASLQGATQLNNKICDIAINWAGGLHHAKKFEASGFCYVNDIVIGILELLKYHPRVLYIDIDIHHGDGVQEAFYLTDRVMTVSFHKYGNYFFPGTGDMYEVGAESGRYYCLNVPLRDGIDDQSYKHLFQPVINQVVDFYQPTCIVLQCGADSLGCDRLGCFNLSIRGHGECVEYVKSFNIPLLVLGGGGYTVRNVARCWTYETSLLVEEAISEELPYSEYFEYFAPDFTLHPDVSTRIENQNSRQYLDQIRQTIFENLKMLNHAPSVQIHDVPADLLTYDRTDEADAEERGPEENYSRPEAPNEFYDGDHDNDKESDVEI
Sequence of Histone deacetylase 3/Nuclear receptor corepressor 2 (HDAC3/NCoR2) (Q9Y618 whole entry, further chain, the tested form may be a part): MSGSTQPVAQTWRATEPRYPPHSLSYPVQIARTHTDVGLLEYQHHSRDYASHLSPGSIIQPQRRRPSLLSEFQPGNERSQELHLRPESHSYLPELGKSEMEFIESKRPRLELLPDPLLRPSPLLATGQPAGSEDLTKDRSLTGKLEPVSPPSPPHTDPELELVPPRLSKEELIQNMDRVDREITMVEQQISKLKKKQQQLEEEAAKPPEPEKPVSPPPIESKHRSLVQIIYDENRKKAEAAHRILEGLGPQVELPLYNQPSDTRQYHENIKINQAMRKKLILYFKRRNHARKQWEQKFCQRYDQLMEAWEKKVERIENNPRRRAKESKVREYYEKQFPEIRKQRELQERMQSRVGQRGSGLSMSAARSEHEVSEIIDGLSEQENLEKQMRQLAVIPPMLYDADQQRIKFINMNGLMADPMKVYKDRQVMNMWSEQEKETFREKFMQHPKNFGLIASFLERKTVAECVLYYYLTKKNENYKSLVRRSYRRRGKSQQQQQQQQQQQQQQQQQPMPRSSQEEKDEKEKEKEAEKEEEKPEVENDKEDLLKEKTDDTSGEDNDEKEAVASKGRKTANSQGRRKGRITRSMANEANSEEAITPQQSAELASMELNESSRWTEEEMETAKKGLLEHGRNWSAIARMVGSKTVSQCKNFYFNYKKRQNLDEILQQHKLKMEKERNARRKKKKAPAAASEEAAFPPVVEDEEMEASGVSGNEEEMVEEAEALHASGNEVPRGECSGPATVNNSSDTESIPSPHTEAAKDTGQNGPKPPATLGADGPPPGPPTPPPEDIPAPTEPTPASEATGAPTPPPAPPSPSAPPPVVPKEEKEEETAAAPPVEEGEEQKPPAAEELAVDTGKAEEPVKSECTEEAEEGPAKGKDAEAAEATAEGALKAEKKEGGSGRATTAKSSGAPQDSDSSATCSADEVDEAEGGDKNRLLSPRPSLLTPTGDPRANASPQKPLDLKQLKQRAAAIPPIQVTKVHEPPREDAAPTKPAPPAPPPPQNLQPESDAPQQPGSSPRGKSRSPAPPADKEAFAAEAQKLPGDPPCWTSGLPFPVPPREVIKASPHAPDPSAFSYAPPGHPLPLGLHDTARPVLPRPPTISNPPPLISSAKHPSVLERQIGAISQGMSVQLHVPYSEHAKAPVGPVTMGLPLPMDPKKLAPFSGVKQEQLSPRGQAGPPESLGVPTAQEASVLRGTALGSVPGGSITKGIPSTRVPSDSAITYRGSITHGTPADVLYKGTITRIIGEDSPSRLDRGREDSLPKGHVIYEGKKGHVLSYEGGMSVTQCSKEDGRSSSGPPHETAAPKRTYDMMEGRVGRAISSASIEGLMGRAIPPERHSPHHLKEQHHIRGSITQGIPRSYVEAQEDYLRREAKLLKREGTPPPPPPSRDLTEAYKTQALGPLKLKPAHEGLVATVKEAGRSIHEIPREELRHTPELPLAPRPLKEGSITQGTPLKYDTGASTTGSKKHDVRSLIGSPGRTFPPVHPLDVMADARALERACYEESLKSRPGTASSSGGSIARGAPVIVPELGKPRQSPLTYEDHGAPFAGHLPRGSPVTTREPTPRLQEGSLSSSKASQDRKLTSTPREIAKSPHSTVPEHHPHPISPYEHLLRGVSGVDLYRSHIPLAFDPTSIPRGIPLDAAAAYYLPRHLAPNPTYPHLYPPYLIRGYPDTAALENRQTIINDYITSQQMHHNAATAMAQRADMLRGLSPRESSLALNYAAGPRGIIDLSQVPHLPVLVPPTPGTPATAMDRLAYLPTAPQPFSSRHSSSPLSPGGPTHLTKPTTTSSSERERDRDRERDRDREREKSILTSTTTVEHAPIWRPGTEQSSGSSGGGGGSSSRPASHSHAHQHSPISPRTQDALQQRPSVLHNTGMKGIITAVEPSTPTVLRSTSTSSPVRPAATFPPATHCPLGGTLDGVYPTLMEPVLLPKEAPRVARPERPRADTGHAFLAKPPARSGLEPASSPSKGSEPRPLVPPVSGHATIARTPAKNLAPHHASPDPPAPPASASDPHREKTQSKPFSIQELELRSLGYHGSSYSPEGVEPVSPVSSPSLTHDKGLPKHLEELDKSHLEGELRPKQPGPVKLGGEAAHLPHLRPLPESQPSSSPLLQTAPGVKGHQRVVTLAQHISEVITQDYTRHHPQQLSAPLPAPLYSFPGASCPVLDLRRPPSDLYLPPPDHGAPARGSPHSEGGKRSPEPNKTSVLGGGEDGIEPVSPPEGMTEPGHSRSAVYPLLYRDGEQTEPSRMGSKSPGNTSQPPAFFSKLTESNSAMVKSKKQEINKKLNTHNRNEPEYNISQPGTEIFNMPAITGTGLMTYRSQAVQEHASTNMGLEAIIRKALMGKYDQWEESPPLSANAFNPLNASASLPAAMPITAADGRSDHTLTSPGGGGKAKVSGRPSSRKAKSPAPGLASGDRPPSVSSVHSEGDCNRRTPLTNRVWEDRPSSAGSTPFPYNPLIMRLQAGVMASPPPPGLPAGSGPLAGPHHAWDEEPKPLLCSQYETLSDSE

Sequence of Histone deacetylase 1 (Q13547 whole entry): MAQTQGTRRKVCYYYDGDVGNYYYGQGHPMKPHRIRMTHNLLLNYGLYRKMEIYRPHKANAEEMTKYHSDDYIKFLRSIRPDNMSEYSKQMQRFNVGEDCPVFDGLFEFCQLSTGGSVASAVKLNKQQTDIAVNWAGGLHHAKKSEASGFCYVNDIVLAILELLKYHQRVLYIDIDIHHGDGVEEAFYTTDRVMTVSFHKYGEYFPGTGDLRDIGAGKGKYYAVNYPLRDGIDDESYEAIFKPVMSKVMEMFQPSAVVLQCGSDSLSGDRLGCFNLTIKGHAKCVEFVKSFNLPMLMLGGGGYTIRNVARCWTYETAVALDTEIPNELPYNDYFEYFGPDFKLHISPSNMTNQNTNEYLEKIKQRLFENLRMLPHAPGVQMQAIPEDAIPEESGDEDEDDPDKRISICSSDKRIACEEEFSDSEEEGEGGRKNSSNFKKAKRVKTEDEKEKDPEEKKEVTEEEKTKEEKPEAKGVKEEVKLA
Sequence of Histone deacetylase 2 (Q92769 whole entry): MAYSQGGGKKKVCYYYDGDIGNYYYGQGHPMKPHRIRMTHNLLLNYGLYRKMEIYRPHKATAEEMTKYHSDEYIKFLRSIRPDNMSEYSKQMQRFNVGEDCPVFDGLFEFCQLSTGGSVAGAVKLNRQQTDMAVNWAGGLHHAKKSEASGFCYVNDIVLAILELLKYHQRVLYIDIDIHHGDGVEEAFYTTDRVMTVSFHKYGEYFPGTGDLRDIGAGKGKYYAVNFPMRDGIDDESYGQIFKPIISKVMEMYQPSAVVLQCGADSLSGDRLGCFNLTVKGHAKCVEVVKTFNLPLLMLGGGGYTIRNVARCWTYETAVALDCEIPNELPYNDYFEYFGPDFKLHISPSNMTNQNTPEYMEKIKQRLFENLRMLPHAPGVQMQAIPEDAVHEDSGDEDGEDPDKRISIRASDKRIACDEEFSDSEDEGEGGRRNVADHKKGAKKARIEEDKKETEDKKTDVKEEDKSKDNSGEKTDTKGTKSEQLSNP

Row | SMILES | IC50 (Histone deacetylase 1) [nM] | IC50 [1] [nM] | IC50 [2] [nM] | IC50 (Histone deacetylase 2) [nM] | selectivity ratio [3] | Papp at 18 h, 50 µM [4] [×10⁻⁶ cm/s] | Ratio pIC50 [5] | CC50 at 72 h [6] [nM] | IC50 [7] [nM]
1 | CCCc1nn(C)c2c(=O)[nH]c(-c3cc(C(=O)NO)ccc3OCC)nc12 | 6420 | > 20000 | 5 | > 20000 | – | – | – | – | –
2 | CCCc1nn(C)c2c(=O)[nH]c(-c3cc(OC4CCC(C(=O)NO)CC4)ccc3OCC)nc12 (configuration not stated) | 2440 | 2330 | 11 | 9830 | – | – | – | – | –
3 | CCCc1nn(C)c2c(=O)[nH]c(-c3cc(-c4ccc(C(=O)NO)nc4)ccc3OCC)nc12 | 2360 | 861 | 4 | > 20000 | < 0.4 | 1.52 | – | – | –
4 | CCCc1nn(C)c2c(=O)[nH]c(-c3cc(C4CCC(CC(=O)NO)CC4)ccc3OCC)nc12 (configuration not stated) | 6910 | 5130 | 70 | > 20000 | – | – | – | – | –
5 | CCCc1nn(C)c2c(=O)[nH]c(-c3cc(NCC4CCN(c5ncc(C(=O)NO)cn5)CC4)ccc3OCC)nc12 | 118 | 709 | 17 | 712 | – | – | > 0.6 | – | –
6 | CCCc1nn(C)c2c(=O)[nH]c(-c3cc(-c4ccc(C(=O)NO)cn4)ccc3OCC)nc12 | 354 | 79 | 4 | 1870 | < 0.4 | 0.92 | – | – | –
7 | CCCc1nn(C)c2c(=O)[nH]c(-c3cc(S(=O)(=O)N4CCN(CCCC(=O)NO)CC4)ccc3OCC)nc12 | 1100 | 360 | 2 | 4640 | – | – | – | – | –
8 | CCCc1nn(C)c2c(=O)[nH]c(-c3cc(NCCC(=O)NO)ccc3OCC)nc12 | 7080 | 10400 | 44 | > 20000 | – | – | – | – | –
9 | CCCc1nn(C)c2c(=O)[nH]c(-c3cc(N4CCC(CCC(=O)NO)CC4)ccc3OCC)nc12 | 603 | 1060 | 24 | 2030 | – | – | – | – | –
10 | CCCc1nn(C)c2c(=O)[nH]c(-c3cc(S(=O)(=O)N4CCC(CCC(=O)NO)CC4)ccc3OCC)nc12 | 406 | 87 | 0.5 | 1940 | – | – | – | – | –
11 | CCCc1nn(C)c2c(=O)[nH]c(-c3cc(N4CCC5(CCN(c6ncc(C(=O)NO)cn6)CC5)C4)ccc3OCC)nc12 | 443 | 1900 | 74 | 1850 | – | – | > 0.6 | – | –
12 | CCCc1nn(C)c2c(=O)[nH]c(-c3cc(NC4CCN(c5ccc(C(=O)NO)cc5)CC4)ccc3OCC)nc12 | 7810 | 1600 | 20 | 17500 | – | – | – | – | –
13 | CCCc1nn(C)c2c(=O)[nH]c(-c3cc(N4CCC5(CCC(C(=O)NO)C5)CC4)ccc3OCC)nc12 (configuration not stated) | 12900 | 4340 | 12 | > 20000 | – | – | – | – | –
14 | CCCc1nn(C)c2c(=O)[nH]c(-c3cc(-c4ccc(C(=O)NO)o4)ccc3OCC)nc12 | > 20000 | 5570 | 5 | > 20000 | – | – | – | – | –
15 | CCCc1nn(C)c2c(=O)[nH]c(-c3cc(CCC(=O)NO)ccc3OCC)nc12 | 4810 | 2120 | 46 | > 20000 | – | – | – | – | –
16 | CCCc1nn(C)c2c(=O)[nH]c(-c3cc(CN4CCN(c5ncc(C(=O)NO)cn5)CC4)ccc3OCC)nc12 | 14 | 379 | 7 | 89 | < 0.4 | 0.89 | > 1 | – | –
17 | CCCc1nn(C)c2c(=O)[nH]c(-c3cc(CN4CC(C(=O)NO)C4)ccc3OCC)nc12 | > 20000 | > 10000 | 303 | > 20000 | – | – | – | – | –
18 | CCCc1nn(C)c2c(=O)[nH]c(-c3cc(Cc4ccc(/C=C/C(=O)NO)cc4)ccc3OCC)nc12 | 1530 | 1790 | 122 | > 20000 | – | – | – | – | –
19 | CCCc1nn(C)c2c(=O)[nH]c(-c3cc(CC4CCN(CCC(=O)NO)CC4)ccc3OCC)nc12 | > 20000 | > 20000 | 57 | > 20000 | – | – | – | – | –
20 | CCCc1nn(C)c2c(=O)[nH]c(-c3cc(C4CC4C(=O)NO)ccc3OCC)nc12 (configuration not stated) | 8750 | 5370 | 20 | > 20000 | – | – | – | – | –
21 | CCCc1nn(C)c2c(=O)[nH]c(-c3cc(NC4CCC(C(=O)NO)CC4)ccc3OCC)nc12 (configuration not stated) | 5980 | 12700 | 22 | > 20000 | – | – | – | – | –
22 | CCCc1nn(C)c2c(=O)[nH]c(-c3cc(Oc4ccc(C(=O)NO)cc4)ccc3OCC)nc12 | 566 | 196 | 23 | 2250 | < 0.4 | 3.68 | – | – | –
23 | CCCc1nn(C)c2c(=O)[nH]c(-c3cc(S(=O)(=O)N4CCN(C)CC4)ccc3OCC)nc12 | – | – | – | – | – | 2.75 | – | > 100000 | –
24 | CCCc1nn(C)c2c(=O)[nH]c(-c3cc(NC4CCN(c5ncc(C(=O)NO)cn5)CC4)ccc3OCC)nc12 | 68 | 441 | 5 | 490 | < 0.4 | 1.34 | > 0.6 | 2570 | 31
25 | CCCc1nn(C)c2c(=O)[nH]c(-c3cc(Cc4ccc(CCC(=O)NO)cc4)ccc3OCC)nc12 | 2420 | 2350 | 13 | > 20000 | – | – | – | – | > 20000
26 | CCCc1nn(C)c2c(=O)[nH]c(-c3cc(N(C)C4CCN(c5ncc(C(=O)NO)cn5)CC4)ccc3OCC)nc12 | 25 | 584 | 10 | 166 | – | – | > 1 | – | 43
27 | CCCc1nn(C)c2c(=O)[nH]c(-c3cc(N4CCCC5(CCC(C(=O)NO)CC5)C4)ccc3OCC)nc12 (configuration not stated) | 9270 | 10100 | 40 | > 20000 | – | – | – | – | –
28 | CCCc1nn(C)c2c(=O)[nH]c(-c3cc(CN4CCC(C(=O)NO)CC4)ccc3OCC)nc12 | 7620 | 9640 | 207 | > 20000 | – | – | – | – | –
29 | CCCc1nn(C)c2c(=O)[nH]c(-c3cc(S(=O)(=O)N4CCN(CCC(=O)NO)CC4)ccc3OCC)nc12 | 10500 | 2360 | 3 | > 20000 | – | – | – | – | –
30 | CCCc1nn(C)c2c(=O)[nH]c(-c3cc(CC(=O)NO)ccc3OCC)nc12 | > 20000 | > 20000 | 19 | > 20000 | – | – | – | – | –
